Measurements from different studies.
Lines come from different studies, so protocols differ.
Target: Serine/threonine-protein kinase MARK2 (MARK2, Homo sapiens, UniProt Q7KZI7)

| SMILES | assay | system | setting | quantity | value |
| --- | --- | --- | --- | --- | --- |
| COc1cc(Nc2cnc(C#N)c(O[C@H](C)CN(C)C)n2)ncc1-c1cnn(C)c1 | enzyme activity, inhibitor, radiometric | – | 10 µM | remaining activity | 57% |
| Cc1cc(-n2nc(Cc3cc(F)cc(C(F)(F)F)c3)nc2C)ccc1C(N)=O | cell-free assay, competition with immobilised ligand | – | 1 µM | remaining binding | 89% |
| Cc1nn(CC(F)(F)F)cc1Nc1ncc(C2CC2)c(NCc2ccc(S(N)(=O)=O)cc2)n1 | enzyme activity, inhibitor, radiometric | – | 1 µM | remaining activity | 100% |
| O=C1NC(=O)c2cc(Nc3ccc(F)cc3)c(Nc3ccc(F)cc3)cc21 | cell-free assay | – | 0.5 µM | remaining signal | 98.2% |
| Cc1nn(CC(F)(F)F)cc1Nc1nccc(NCCCNC(=O)C2CCC2)n1 | enzyme activity, inhibitor, radiometric | – | 1 µM | remaining activity | 103% |
| COc1cc2ncnc(Nc3ccc(Oc4ccccc4)c(C)c3C)c2cc1OC | enzyme activity, inhibitor | – | 1 µM | inhibition | 6% |
| Cc1c(C(=O)O)cc(-c2ccc(C3CCNCC3)cc2)c2ccc(-c3ccc(C(F)(F)F)cc3)cc12 | binding, competition with immobilised ligand | – | 1 µM | remaining binding | 100% |
| FC(F)(F)Oc1cccc(-c2cnc3ccc(-c4ccncc4)nn23)c1 | enzyme activity, inhibitor, radiometric | – | 1 µM | activity vs control | 106% |
| Cc1c(NC(=O)c2cc(C(N)=O)nc3cc(F)ccc23)c(C(F)(F)F)nn1Cc1ccc(C#N)cc1 | cell-free assay, competition with immobilised ligand | – | 1 µM | remaining binding | 97% |
| O=C(NCCCNc1nc(Nc2cccc(CN3CCOCC3)c2)ncc1C1CC1)C1CCC1 | enzyme activity, inhibitor, radiometric | – | 1 µM | remaining activity | 4% |
| Cc1noc([C@H]2C[C@@H](c3ccc(C(F)(F)F)cc3)CN(C(=O)N3CCS(=O)(=O)C3)C2)n1 | cell-free assay, competition with immobilised ligand | – | 1 µM | remaining binding | 100% |
| O=C1Nc2ccc(Cl)cc2C1=Cc1cc(Cl)c(O)c(Cl)c1 | cell-free assay | – | 0.5 µM | remaining signal | 79.7% |
| CS(=O)(=O)c1cc(C2(NC(=O)c3cncc4c3cnn4-c3ccc(F)cc3)CC2)ccn1 | cell-free assay, competition with immobilised ligand | – | 1 µM | remaining binding | 100% |
| c1cc(CN2CCOCC2)cc(Nc2ncc(C3CC3)c(NCCc3c[nH]cn3)n2)c1 | enzyme activity, inhibitor, radiometric | – | 1 µM | remaining activity | 14% |
| COc1cc(/C=C/C(=O)CC(=O)/C=C/c2ccc(O)c(OC)c2)ccc1O | enzyme activity, inhibitor | – | 1 µM | activity vs control | 78% |
| Cc1ccc(NC(=O)c2ccc(C)c(C(F)(F)F)c2)cc1C#Cc1nn(C2CCC(O)CC2)c2ncnc(N)c12 (centres unmarked) | cell-free assay | – | 10 µM | remaining signal | 98% |

| SMILES | assay | system | setting | quantity | value |
| --- | --- | --- | --- | --- | --- |
| FC(F)c1nc2ccccc2n1-c1nc(N2CCOCC2)nc(N2CCOCC2)n1 | enzyme activity, inhibitor | – | 10 µM | remaining activity | 87% |
| CNC(=O)c1cc(Oc2ccc(NC(=O)Nc3ccc(Cl)c(C(F)(F)F)c3)cc2)ccn1 | enzyme activity, inhibitor | – | 10 µM | inhibition | 26% |
| C[C@@H]1CCN(C(=O)CC#N)C[C@@H]1N(C)c1ncnc2[nH]ccc12 | cell-free assay, inhibitor | – | 0.5 µM | remaining signal | 91.8% |
| O=C(Nc1cccnn1)N1CC(C/C=C/c2cncc(Oc3ccc(C(F)(F)F)cn3)n2)C1 | cell-free assay, competition with immobilised ligand | – | 1 µM | remaining binding | 80% |
| Cc1ccc(Nc2nccc(N(C)c3ccc4c(C)n(C)nc4c3)n2)cc1S(N)(=O)=O | enzyme activity, inhibitor | – | 0.3 µM | inhibition | 27% |
| O=C(NCCCNc1nc(Nc2cccc(NC(=O)N3CCCC3)c2)ncc1I)c1cccs1 | enzyme activity, inhibitor, radiometric | – | 1 µM | remaining activity | 3% |
| CNc1cc(Oc2cc(C(=O)Nc3cc(N4CCN(C)CC4)cc(C(F)(F)F)c3)ccc2C)ncn1 | target engagement in cells, inhibitor, chemoproteomics | Huh-7 | 1 µM | inhibition | -25.4% |
| Cc1cc(NC(=O)c2cccc3cc(-c4cccc5[nH]nc(N)c45)ccc23)ccc1F | enzyme activity, inhibitor | – | 0.1 µM | activity vs control | 94% |
| Cc1ccc(C(=O)NCc2ccsc2)cc1C#Cc1cn(C(C)C)c2ncnc(N)c12 | enzyme activity, inhibitor | – | 1 µM | activity vs control | 99% |
| CN1CCN(c2cnc3c(C4CCN(C(=O)c5ccc(OC(F)(F)F)cc5N)CC4)ncnc3c2)CC1 | cell-free assay, competition with immobilised ligand | – | 1 µM | remaining binding | 100% |
| NS(=O)(=O)c1ccc(CNc2nc(Nc3cccc(CN4CCOCC4)c3)ncc2C2CC2)cc1 | enzyme activity, inhibitor, radiometric | – | 1 µM | remaining activity | 98% |
| CN(C)C1CCN(CC#Cc2nn(C3CCCC3)c3nc(NCc4ccccc4)ncc23)C1 (centres unmarked) | enzyme activity, inhibitor, FRET | – | 10 µM | inhibition | 16% |
| O=C(Nc1cccc(Nc2ncc(Br)c(NCCc3cnc[nH]3)n2)c1)N1CCCC1 | enzyme activity, inhibitor, radiometric | – | 1 µM | remaining activity | 5% |
| c1ccc(CNc2nc(N3CCOc4ccccc43)nc3c2CCCC3)cc1 | target engagement in cells, inhibitor, chemoproteomics | – | 20 mM | inhibition | -11.2% |
| Cc1nn(CC(F)(F)F)cc1Nc1nccc(NCCc2cnc[nH]2)n1 | enzyme activity, inhibitor, radiometric | – | 1 µM | remaining activity | 104% |
| CCCCN(CCCC)C(=O)CN1C[C@@H](c2cc(OC)c3c(c2)OCO3)[C@H](C(=O)O)[C@H]1CC(C)(C)CCC | cell-free assay, competition with immobilised ligand | – | 1 µM | remaining binding | 100% |
